Bioassay records (PubChem)
The sample as a whole holds a higher share of hits than the screen did.
ABCB6 inh 2 – ABCB6 transporter inhibitors, primary screen, K562-ABCB6 cells, flow cytometry, MLPCN library | fluorescence ratio to DMSO, % at 10 µM | ATP-binding cassette sub-family B member 6 (Homo sapiens), Q9NP58 | K562-ABCB6 porphyrin accumulation, 1 h; active compounds read low | 0.19% of 360,000 active;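 active = fluorescence ratio to DMSO below 75%, the collection mean minus 3 SD; inconclusive = too few cells collected in the well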;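 also: signal is porphyrin accumulated inside mitochondria; lower ratio means ABCB6 inhibition with less porphyrin fluorescence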
Target sequence (Q9NP58 whole entry, looked up): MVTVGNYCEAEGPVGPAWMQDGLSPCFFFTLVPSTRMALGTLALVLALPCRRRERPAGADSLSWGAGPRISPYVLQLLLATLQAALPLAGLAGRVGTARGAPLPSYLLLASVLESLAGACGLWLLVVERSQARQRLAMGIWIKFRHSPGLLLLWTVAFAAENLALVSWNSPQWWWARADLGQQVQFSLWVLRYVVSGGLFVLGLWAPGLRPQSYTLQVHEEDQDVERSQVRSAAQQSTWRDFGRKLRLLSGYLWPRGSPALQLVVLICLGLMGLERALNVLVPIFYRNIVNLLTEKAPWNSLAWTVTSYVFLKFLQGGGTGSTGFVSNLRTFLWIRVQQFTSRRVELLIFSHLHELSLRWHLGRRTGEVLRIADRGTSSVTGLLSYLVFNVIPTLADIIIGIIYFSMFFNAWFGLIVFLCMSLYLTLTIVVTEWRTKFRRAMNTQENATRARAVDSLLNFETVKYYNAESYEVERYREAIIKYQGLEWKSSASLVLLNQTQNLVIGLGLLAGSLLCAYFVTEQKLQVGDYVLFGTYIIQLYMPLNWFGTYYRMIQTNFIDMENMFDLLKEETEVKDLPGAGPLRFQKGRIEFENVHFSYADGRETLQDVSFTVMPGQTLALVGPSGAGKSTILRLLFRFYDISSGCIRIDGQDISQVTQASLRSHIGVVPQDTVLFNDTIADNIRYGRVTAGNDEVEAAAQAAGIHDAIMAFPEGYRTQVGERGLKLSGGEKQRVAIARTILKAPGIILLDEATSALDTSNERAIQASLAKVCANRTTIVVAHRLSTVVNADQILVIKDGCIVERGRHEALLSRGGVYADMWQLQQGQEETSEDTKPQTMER
Myeloid diff 2 – induction of myeloid progenitor differentiation, primary screen, cell-based, flow cytometry, MLPCN library; ER-HoxA9 myeloid progenitors, lysozyme-GFP differentiation; calls only at 10 µM; 1% of 360,000 active; AID 624256, 2012;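 active = normalized GFP-positive differentiation at or above the plate's own cutoff, the solvent-only control mean plus 3 SD; inconclusive = no clear call, values can overlap the other calls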;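 also: cells exposed to compound for four days before flow analysis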
Xi reactivation – activators of inactive X chromosome reactivation, primary screen, imaging, XiGFP fibroblasts, GFP high-content imaging, set 2; 0.055% of 360,000 active; XiGFP mouse fibroblasts, % GFP-positive cells imaging, 3 d; cells co-treated with 5-aza-dC sensitizer; scaled so ellipticine positive control = 100%; AID 743238, 2013; activation, % at 7.58 µM;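 active = mean normalized replicate activation at least 10% and every replicate at or above 10%; inconclusive = only one of the two criteria met; inactive = mean below 10% and not all replicates reach 10%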
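System: 68-5-11 XiGFP fibroblast line | Buffer or medium: DMEM containing 5-aza-dC | Compound: Single point | Times: Compounds 3 days, fix/stain 15 min at room temperature | Benchmarks: Positive control ellipticine, 6 µM final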
Calls only; i = inactive; ? = inconclusive; nt = no result shown; + = active, no number.

SMILES	ABCB6 inh 2	Myeloid diff 2	Xi reactivation
COC(=O)[C@H]1[C@H](CO)[C@H]2Cn3c(ccc(-c4ccc(F)cc4)c3=O)[C@@H]1N2Cc1ccccc1	nt	nt	i
CC=Cc1ccc2n(c1=O)C[C@@H]1[C@@H](CO)[C@H](C(=O)O)[C@H]2N1S(=O)(=O)c1ccccc1C (mixture of isomers)	nt	nt	i
CC1=Nc2ccccc2/C1=C/c1c(O)[nH]c(=O)[nH]c1=O	i	i	i
NC(N)=N/N=C/c1ccc(N2CCOCC2)cc1	i	+	i
C=CCN1[C@@H]2CN(C(=O)NC(C)C)C[C@H]1C2c1ccccc1 (stereo partly specified)	nt	nt	i
COC1C(O)C(C)OC(OC2C(Oc3cccc4c(O)c5c(=O)oc6ccc(C)c7c(=O)oc(c34)c5c67)OC(C)C(O)C2O)C1O (stereo unspecified)	i	+	i
CCOc1ccc(N2C(=O)NC(=O)/C(=C\c3ccc(N4CCCCC4)o3)C2=O)cc1	i	i	i
CC(C)NC(=O)N1C[C@@H]2C(c3ccccc3)[C@H](C1)N2CC1CC1 (stereo partly specified)	nt	nt	i
O=C(O)Cn1cc(/C=C2\C(=O)NC(=O)N(c3ccc(Cl)cc3)C2=O)c2ccccc21	i	i	i
Cc1ccc2c(c1)N(CCC(=O)N1CCC3(CC1)OCCO3)C(=O)CO2	i	+	nt
COC(=O)C1=C(c2cccc(OCc3ccccc3)c2)C[C@@H]2CC[C@H]1N2C(=O)NCc1ccccc1	i	i	i
COC(=O)[C@@H]1[C@@H](CO)[C@@H]2Cn3c(ccc(C4=CCCCC4)c3=O)[C@H]1N2C(=O)NC(C)C	nt	nt	i
O=C(Cc1ccccc1)N1CCCCN2[C@H](CO)[C@H](c3ccc(C#CC4(O)CCCC4)cc3)[C@@H]2C1	nt	nt	i
COC(=O)C(O)(c1ccc(N=Cc2ccccc2O)c(C)c1)C(F)(F)F (stereo unspecified)	i	i	i
Nc1ccc(CC(N)c2csc(Nc3ncccn3)n2)cc1 (stereo unspecified)	i	i	i
Cc1cc(N(CCCl)CCCl)ccc1C=NNC(=O)Cc1cc(=O)oc2cc(O)ccc12	i	+	i
CCCCCCCCn1sccc1=O	i	+	nt
O=C([C@H]1N[C@H]2c3cccc(=O)n3C[C@H]2[C@@H]1CO)N1CCCCC1	nt	nt	i
CC1([N+](=O)[O-])COP(=O)(Nc2cccc(Br)c2)OC1 (stereo unspecified)	i	+	i
O=C(N/N=C/c1c(O)n(Cc2ccc(F)cc2)c(=O)[nH]c1=O)c1ccccc1	i	i	i
COCCNC(=O)c1c(NC(=O)c2ccc(Br)o2)n(Cc2ccccc2)c2nc3ccccc3nc12	i	+	i
Cc1ccc(S(=O)(=O)N2Cc3ccccc3-n3nncc3C2)cc1	i	i	i
Cc1ccccc1S(=O)(=O)N1[C@@H]2c3ccc(-c4cccnc4)c(=O)n3C[C@H]1[C@H](CO)[C@H]2C(=O)O	nt	nt	i
CC1CCC2C(C)C(=O)OC3OC4(C)CCC1C32OO4 (stereo unspecified)	i	+	i
CC(=O)N1C[C@@H]2C(c3ccc(Br)cc3)[C@H](C1)N2CC1CC1 (stereo partly specified)	nt	nt	i
SMILES	ABCB6 inh 2	Myeloid diff 2	Xi reactivation
CC1CCC2[C@@H](C)C(=O)OC3O[C@]4(C)CCC1C32OO4 (stereo partly specified)	i	+	i
O=c1[nH]c(O)c(/C=C2/C=CC(c3cc(Cl)ccc3Cl)=N2)c(=O)[nH]1	i	+	i
Cc1ccc2c(c1)N(CCC(=O)N1CCC3(CC1)OCCO3)C(=O)C(C)O2 (stereo unspecified)	i	i	nt
COc1cc(/C=C/c2nc3ccccc3c(=O)n2-c2ccc(O)cc2)ccc1O	i	+	i
CN1CCN(c2ncnc(Cl)c2N)CC1	i	i	i
O=C(O)[C@H]1[C@H](CO)[C@H]2Cn3c(ccc(-c4ccccc4)c3=O)[C@@H]1N2CC1CCCCC1	nt	nt	i
COC(=O)[C@@H]1[C@@H](CO)[C@@H]2Cn3c(ccc(-c4ccc(F)cc4)c3=O)[C@H]1N2Cc1ccccc1	nt	nt	i
C[N+]1=C(/C=C/Nc2ccccc2)C(C)(C)c2ccccc21	i	+	i
Cc1ccc(N2C(=O)NC(=O)/C(=C\C=C\c3ccco3)C2=O)cc1	i	i	i
COc1ccc(-n2c(/C=C/c3ccc(O)c(O)c3)nc3ccccc3c2=O)cc1	i	i	i
CCCN1[C@@H]2Cn3c(ccc(-c4ccc(OC)cc4)c3=O)[C@H]1[C@@H](C(=O)OC)[C@@H]2CO	nt	nt	i
C[C@]12CC[C@H](O)C[C@H]1CC[C@@H]1[C@@H]2C[C@@H](O)[C@]2(C)[C@@H](C3=CC(=O)OC3)CC[C@]12O	i	i	i
CC=Cc1ccc2n(c1=O)C[C@H]1[C@H](CO)[C@@H](C(=O)O)[C@@H]2N1S(=O)(=O)c1ccccc1F (mixture of isomers)	nt	nt	i
C#C[C@]1(O)CC[C@H]2[C@@H]3CCC4=Cc5nc6nc7ccccc7n6cc5C[C@]4(C)[C@H]3CC[C@@]21C	i	+	i
CCOc1cc2c(cc1OCC)-n1cccc1C(c1ccccc1O)NC2 (stereo unspecified)	i	i	i
Cc1c(C=C2C(=O)NC(=O)NC2=O)c(=O)n(-c2ccccc2)n1C	i	i	i
N#Cc1cccc(-c2ccc([C@H]3[C@H]4CN(C(=O)Cc5ccccc5)CCCCN4[C@H]3CO)cc2)c1	nt	nt	i
Cc1ccc(OC(=O)N(C)C[C@@H]2OCc3ccccc3-c3c(n(C)c4ccccc34)C(=O)N([C@@H](C)CO)C[C@H]2C)cc1	nt	nt	i
CN1/C(=C\C=C2C(=O)NC(=O)NC2=O)C(C)(C)c2ccccc21	i	+	i
CN1C(=O)/C(=C/c2ccc(Cl)s2)C(=O)NC1=S	i	+	i
COCCCNC(=O)c1c(NC(=O)c2ccco2)n(Cc2ccccc2)c2nc3ccccc3nc12	i	i	nt
COC(=O)[C@H]1[C@H](CO)[C@H]2Cn3c(ccc(-c4ccccc4)c3=O)[C@@H]1N2CCc1ccccc1	nt	nt	i
Cc1ccsc1/C=C1\C(=O)NC(=S)N(C)C1=O	i	i	i
CCCCCn1c(=O)c(C(=O)Nc2cnccn2)c(O)c2ccccc21	i	nt	i
CN1C2CN(CC(F)(F)F)CC1C2c1ccc(Br)cc1 (stereo unspecified)	nt	nt	i
CC(=O)Nc1ccc(S(=O)(=O)N2Cc3ccccc3-n3nncc3C2)cc1	i	+	i
C#CC1(O)CCC2C3CCC4=C/C(=N/OCC(=O)NCC(=O)NC(C(=O)O)C(C)C)CC[C@]4(C)C3CC[C@@]21C (stereo partly specified)	i	i	i
CCN(CC)C(=O)Cn1cc(/C=C2\C(=O)NC(=O)N(c3ccccc3F)C2=O)c2ccccc21	i	+	i
CCCCCn1c(=O)c(C(=O)Nc2cc(C)ccn2)c(O)c2ccccc21	i	+	i
